This passage reports IC50 and MIC results from ChEMBL document CHEMBL4190231, “Anti-Cryptococcus Phenalenones and Cyclic Tetrapeptides from Auxarthron pseudauxarthron” (J Nat Prod, 2017).

≈ marks a conversion by molar mass, not a printed value. Some results are limits rather than exact numbers.

For one assay, the system named is MDA-MB-231. Description: Cytotoxicity against human MDA-MB-231 cells by Celltiter-Glo assay. The assay is classed as functional, cell-based. The method in brief:
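Viability was measured with CellTiter-Glo reagent added 1:1 to well medium. Plates were kept foil-covered and shaken 2 min at room temperature, paused 2 min, then shaken another 2 min. Luminescence was read on a plate reader.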
(ATP-based viability assays read luminescence as a measure of living cells.)

A further assay concerns Cryptococcus neoformans. Description: Antifungal activity against Cryptococcus neoformans H99 after 48 hrs by resazurin assay. The assay is classed as functional. Conditions: var grubii H99 , read-out: MIC100. The method in brief: (§1)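 Broth serial dilution MIC per NCCLS, in 96-well plates with YM medium (1% maltose extract, 0.2% yeast extract, 0.4% agar). Compounds were dissolved in DMSO and diluted in medium, with amphotericin B as positive control. Incubation was at 25 °C, read at 24 h for C. albicans and 48 h for C. neoformans. Read-outs were visual, OD and PrestoBlue resazurin. MIC is the lowest concentration giving 100% inhibition versus untreated growth.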
In general terms: Alamar Blue is a resazurin reagent that responds to reducing activity.

For a further assay, the system named is MDA-MB-453. Description: Cytotoxicity against human MDA-MB-453 cells by Celltiter-Glo assay. The assay is classed as functional, cell-based.
The next assay has as its system Candida albicans. As to the kind of experiment: Antifungal activity against Candida albicans ATCC 10231 after 24 hrs by resazurin assay. The assay is classed as functional. Conditions: ATCC 10231, 24 h, read-out: MIC100. The method in brief: as §1

As to `COc1cc(O)c2c3c(c(O)cc(C)c13)C1=C(C)C(=O)CC1(O)C2=O` (configuration not stated), the IC50 in the assay on MDA-MB-231 and in the assay with MDA-MB-453 was more than 20 µM throughout. In addition, the MIC in the assay with Cryptococcus neoformans came out at 25.6 µg/mL (≈ 75.2 µM); in the assay with Candida albicans it was 51.2 µg/mL (≈ 150 µM).

Consider `CCC(=O)C(C)C1(O)C(=O)c2c(O)cc(C)c3c(OC)cc(O)c(c23)C1=O` (configuration not stated), for which the IC50 in the assay on MDA-MB-231 and with MDA-MB-453 was more than 20 µM throughout. Further, the MIC in the assay with Cryptococcus neoformans and with Candida albicans was 6.4 µg/mL (≈ 17.2 µM) each time.

In the case of `COc1cc(O)c2c3c(c(O)cc(C)c13)C(=O)C(O)(CC(C)=O)C2=O` (configuration not stated), the IC50 in the assay with MDA-MB-231 and with MDA-MB-453 was more than 20 µM throughout. The MIC in the assay with Cryptococcus neoformans and with Candida albicans was 51.2 µg/mL (≈ 149 µM) each time.

As to `CCC(=O)CC1(O)C(=O)c2c(O)cc(C)c3c(OC)cc(O)c(c23)C1=O` (configuration not stated), the IC50 with MDA-MB-231 and in the assay on MDA-MB-453 was more than 20 µM in each case. Also, the MIC in the assay with Cryptococcus neoformans came out at 12.8 µg/mL (≈ 35.7 µM); with Candida albicans, 25.6 µg/mL (≈ 71.4 µM).

Turning to `COc1cc(O)c2c3c(c(O)cc(C)c13)C(=O)C(O)(C(C)C(C)=O)C2=O` (configuration not stated), the IC50 in the assay on MDA-MB-231 and with MDA-MB-453 was more than 20 µM each time. Moreover, the MIC in the assay with Cryptococcus neoformans and with Candida albicans was 3.2 µg/mL (≈ 8.93 µM) each time.

Take `C[C@@H]1[C@H](O)[C@@H](C)/C=C/C=C/C=C/C=C/C=C/C=C/C=C/[C@H](O[C@@H]2O[C@H](C)[C@@H](O)[C@H](N)[C@@H]2O)C[C@@H]2O[C@](O)(C[C@@H](O)C[C@@H](O)[C@H](O)CC[C@@H](O)C[C@@H](O)CC(=O)O[C@H]1C)C[C@H](O)[C@H]2C(=O)O` [AMPHOTERICIN B]: the MIC with Cryptococcus neoformans and in the assay on Candida albicans was 0.8 µg/mL (≈ 0.866 µM) each time.
